Results on two molecules are retold here after paper PMC7034278 (Neural Regeneration Research, 2019).

In experiment [1] the test system is SK-N-SH human neuroblastoma cells. Kind of experiment: Cell viability assay. The following applies: 250 μM H2O2, 2 h, in comparison with the vehicle control group. Type of experiment: cell-based. In short, it runs like this: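 SK-N-SH neuroblastoma cells were seeded at 1 × 10^4 per well and exposed to 250 μM H2O2 for 2 h. They were then cultured a further 48 h; peptide arms received 20 μg/mL. CCK-8 reagent was added for 2 h at 37°C, and absorbance was read at 490 nm. Five repeats; mean ± SEM; one-way ANOVA with Bonferroni post-hoc test.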

Experiment [2] concerns mouse cerebellar granule neurons. Kind of experiment: Neurite outgrowth assay, H2O2-stressed cerebellar granule neurons. Type of experiment: cell-based. The following applies: 250 μM H2O2, 2 h, in comparison with the vehicle control group. In short, it runs like this: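 Primary cerebellar granule neurons from C57BL/6 mice were seeded at 2 × 10^4 cells on poly-D-lysine in Neurobasal A without B-27. They received 250 μM H2O2 for 2 h, then 24 h culture (peptide arms at 20 μg/mL). Cells were fixed in 4% formaldehyde and stained with crystal violet. Neurites at least one soma diameter long and free of cell contact were measured at 40×, about 50 cells per group. Three repeats.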

Experiment [3] relates to neural cell adhesion molecule L1. Kind of experiment: L1 immunofluorescence staining, H2O2-stressed SK-N-SH cells. It is filed as cell-based, human. The conditions noted are these: 250 μM H2O2, 2 h, in comparison with the control group. In a few lines:
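SK-N-SH cells were seeded at 1 × 10^4 per well, given 250 μM H2O2 for 2 h, then cultured 48 h (peptide arms at 20 μg/mL). Cells were fixed in 4% formaldehyde for 10 min and blocked with 10% donkey serum for 40 min. Anti-L1 mouse monoclonal (1:200) was applied overnight at 4°C, then Alexa 488 secondary (1:500) for 1 h, with DAPI mounting. Confocal L1 intensity was measured.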

Experiment [4] concerns SK-N-SH human neuroblastoma cells. The following applies: previous study; ref Zhang et al., 2017; cited from earlier work.
Another experiment has as its system Sambucus nigra lectin. Kind of experiment: Competition ELISA. The conditions noted are these: by phage binding and competition ELISA. (ELISA stands for enzyme-linked immunosorbent assay.)

Take `OO` [H2O2]: the “survival of SK-N-SH cells after H2O2 alone” value in experiment [1] was “reduced survival”. Also, the “neurite length after H2O2 alone” value in experiment [2] is recorded as “reduced the lengths of neurites”. Besides, in experiment [3], the “L1 expression after H2O2 alone” value is recorded as “reduced L1 expression”. The “cell viability of SK-N-SH cells in response to H2O2” value in experiment [4] is “decreased in a dose- and time-dependent manner”.
Consider H-PRHGKKPTNKRK-OH [mimetic peptide], for which the “affinity to Sambucus nigra lectin” value with Sambucus nigra lectin is recorded as “high affinity”.
